Test results taken from ChEMBL document CHEMBL1148398, “Design, synthesis, and biological evaluation of thio-containing compounds with serum HDL-cholesterol-elevating properties” (2004).

Key:
Cricetinae gen. sp. [1] = assay: Percent change in high-density lipoprotein cholesterol following oral administration of compound in hypercholesterolemic hamsters at 100 mg/kg/day for 14 days; format: functional
Outline: (§1)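 Male Syrian Golden hamsters pre-fed chow plus 0.25% cholesterol for 2 weeks and kept on it. Dosed 100 mg/kg/day by oral gavage in 2% Tween 80/saline for 14 days. Serum total cholesterol and glycerol-blanked triglycerides read enzymatically; lipoproteins separated by FPLC with cholesterol measured in each fraction. % change versus vehicle controls; six per group, p < 0.05.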

Cricetinae gen. sp. [2] = assay: Percent change in low-density lipoprotein cholesterol following oral administration of compound in hypercholesterolemic hamsters at 100 mg/kg/day for 14 days; format: functional; outline: as §1
Cricetinae gen. sp. [3] = assay: Effect of compound on high-density lipoprotein cholesterol levels in 1st group of cholesterol-fed male hamsters at 3 mg/kg/day after 14 days of treatment; format: functional, organism-based
Rattus norvegicus [4] = assay: Effect of compound on gain in body weight in 5th group of normal chow-fed male rats after a dose of 20 mg/kg/day; format: functional
Outline: (§2)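 Male Sprague–Dawley CD rats (60–80 g) on standard chow under a reversed 12 h light/dark cycle. Compound was suspended in 1.3% Tween 80/0.25% CMC and given as a single daily oral gavage dose for 4 days. Rats were fasted overnight and killed 24 h after the last dose. Serum ALT, AST, ALKP and LDH were read on a clinical analyzer. Weight gain was start versus end weight. Mean ± SEM, n = 6.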

Rattus norvegicus [5] = assay: Percent change in very low-density lipoprotein cholesterol following oral administration of compound in normal chow-fed rats at 100 mg/kg/day for 4 days; format: functional
Outline: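 Chow-fed male Sprague–Dawley CD rats, 60–80 g, gavaged 100 mg/kg/day for 4 days in 1.3% Tween 80/0.25% CMC. Fasted overnight, bled 24 h after the last dose. Total cholesterol and glycerol-blanked triglycerides read enzymatically; lipoproteins by FPLC with cholesterol per fraction. % change versus control; six per group, p < 0.05.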

Rattus norvegicus [6] = assay: Effect of compound on alanine aminotransferase (ALT) levels in 1st group of normal chow-fed male rats after a dose of 1 mg/kg/day; format: functional, organism-based; outline: as §2
Rattus norvegicus [7] = assay: Effect of compound on alanine aminotransferase (ALT) levels in 3rd group of normal chow-fed male rats after a dose of 5 mg/kg/day; format: functional, organism-based; outline: as §2
Rattus norvegicus [8] = assay: Effect of compound on aspartate aminotransferase (AST) levels in 7th group of normal chow-fed male rats after a dose of 100 mg/kg/day; format: functional, organism-based; outline: as §2
Rattus norvegicus [9] = assay: Effect of compound on liver weight in 1st group of normal chow-fed male rats after a dose of 1 mg/kg/day; format: functional
Outline: (§3)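 Male Sprague–Dawley CD rats, 60–80 g, on chow with a reverse 12 h light/dark cycle. Given one oral gavage dose daily for 4 days, suspended in 1.3% Tween 80/0.25% CMC. Fasted overnight and sacrificed 24 h after the last dose for blood and liver. Serum liver enzymes read on a clinical analyzer. Six per group, mean ± SEM.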

Rattus norvegicus [10] = assay: Effect of compound on serum apolipoprotein A1 concentration in chow-fed male rats at a dose of 50 mg/kg/day; format: functional, organism-based
Outline: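 Separate dose-response study in male Sprague–Dawley CD rats, 60–80 g, on chow. Oral gavage once daily for 4 days in 1.3% Tween 80 / 0.25% CMC; fasted overnight, bled 24 h after last dose. Apo-A1 by ELISA with rabbit anti-rat primary, alkaline phosphatase-conjugated anti-rabbit IgG and p-nitrophenyl phosphate substrate. HDL-C by FPLC fractionation. Mean ± SEM, six per group.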

Rattus norvegicus [11] = assay: Effect of compound on thyroxine levels in 7th group of normal chow-fed male rats after a dose of 100 mg/kg/day; format: functional, organism-based
Outline: (§4)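 Male Sprague–Dawley CD rats, 60–80 g, on standard chow with reverse 12 h light/dark cycle. One oral gavage dose daily for 4 days, suspended in 1.3% Tween 80 and 0.25% CMC. Fasted overnight; sacrificed 24 h after the last dose. Serum TC on clinical analyzer, lipoproteins by FPLC with cholesterol per fraction, T4 on analyzer. Mean ± SEM, six rats per group.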

Rattus norvegicus [12] = assay: Effect of compound on total plasma cholesterol levels in 2nd group of normal chow-fed male rats after a dose of 2 mg/kg/day; format: functional, organism-based; outline: as §4
Rattus norvegicus [13] = assay: Effect of compound on total plasma cholesterol levels in 7th group of normal chow-fed male rats after a dose of 100 mg/kg/day; format: functional, organism-based
Outline: (§5)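 Male Sprague–Dawley CD rats (60–80 g) on Purina 5001 chow with a reverse 12 h light/dark cycle. Dosed once daily by oral gavage for 4 days, suspended in 1.3% Tween 80 / 0.25% CMC. Fasted overnight and bled 24 h after the last dose. Serum TC and glycerol-blanked TG measured enzymatically; VLDL-C by FPLC fractionation with cholesterol assay. n=6, mean ± SEM.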

Rattus norvegicus [14] = assay: Effect of compound on triglyceride levels in 7th group of normal chow-fed male rats after a dose of 100 mg/kg/day; format: functional, organism-based; outline: as §5
Rattus norvegicus [15] = assay: Effect of compound on lactic dehydrogenase (LDH) levels in 4th group of normal chow-fed male rats after a dose of 10 mg/kg/day; format: functional, organism-based; outline: as §3
Rattus norvegicus [16] = assay: Effect of compound on lactic dehydrogenase (LDH) levels in 7th group of normal chow-fed male rats after a dose of 100 mg/kg/day; format: functional, organism-based; outline: as §3
Rattus norvegicus [17] = assay: Effect of compound on lactic dehydrogenase (LDH) levels in 1st group of normal chow-fed male rats after a dose of 1 mg/kg/day; format: functional, organism-based; outline: as §2
Rattus norvegicus [18] = assay: Effect of compound on very low-density lipoprotein cholesterol levels in 5th group of normal chow-fed male rats after a dose of 20 mg/kg/day; format: functional, organism-based; outline: as §5
[19] = Effect on serum lipids in 5th group of normal chow-fed male rats after a dose of 20 mg/kg/day was evaluated as ratio of total plasma cholesterol levels to high-density lipoprotein cholesterol levels; format: functional
Outline: (§6)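 Male Sprague–Dawley CD rats, 60–80 g, chow-fed, dosed by oral gavage daily for 4 days in 1.3% Tween 80/0.25% CMC. Fasted overnight, bled 24 h after the last dose. Serum total cholesterol by enzymatic reagent; HDL-C from cholesterol in FPLC fractions; TPC/HDL-C ratio calculated. Six per group, mean ± SEM.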

[20] = Effect on serum lipids in 6th group of normal chow-fed male rats after a dose of 50 mg/kg/day was evaluated as ratio of total plasma cholesterol levels to high-density lipoprotein cholesterol levels; format: functional; outline: as §6
[21] = Effect on serum lipids in 7th group of normal chow-fed male rats after a dose of 100 mg/kg/day was evaluated as ratio of total plasma cholesterol levels to high-density lipoprotein cholesterol levels; format: functional; outline: as §6
Cricetinae gen. sp. [22] = assay: Effect of compound on triglycerides level in 3rd group of cholesterol-fed male hamsters at 30 mg/kg/day after 14 days of treatment; conditions: Mesocricetus auratus
Cricetinae gen. sp. [23] = assay: Effect of compound on lactic dehydrogenase (LDH) levels in 4th group of cholesterol-fed male hamsters at 100 mg/kg/day after 14 days of treatment; conditions: Mesocricetus auratus
Cricetinae gen. sp. [24] = assay: Effect of compound on low-density lipoprotein cholesterol levels in 4th group of cholesterol-fed male hamsters at 100 mg/kg/day after 14 days of treatment; conditions: Mesocricetus auratus
Cricetinae gen. sp. [25] = assay: Effect of compound on very low-density lipoprotein cholesterol levels in 1st group of cholesterol-fed male hamsters at 3 mg/kg/day after 14 days of treatment; conditions: Mesocricetus auratus

**Q.** For `CCN1CC(=O)N(c2cc(Cl)ccc2C)C1=S`, which Change (Cricetinae gen. sp. [1]) is on record?
**A.** 43%

**Q.** What about the Change (Cricetinae gen. sp. [2]) of the same compound?
**A.** -30.1%

**Q.** What about the Serum level (Cricetinae gen. sp. [3]) of the same compound?
**A.** 136 mg/dL

**Q.** And the Body weight (Rattus norvegicus [4])?
**A.** 30.3 g

**Q.** What about the Change (Rattus norvegicus [5]) of the same compound?
**A.** -17.2%

**Q.** And the Level (Rattus norvegicus [6])?
**A.** 61 U l-1

**Q.** And the Level (Rattus norvegicus [7])?
**A.** 62 U l-1

**Q.** And the Level (Rattus norvegicus [8])?
**A.** 214 U l-1

**Q.** And the Liver weight (Rattus norvegicus [9])?
**A.** 8.4 g

**Q.** What about the Serum level (Rattus norvegicus [10]) of the same compound?
**A.** 88.8 mg/dL

**Q.** What about the Serum level (Rattus norvegicus [11]) of the same compound?
**A.** 3.4 µg/dL

**Q.** And the Serum level (Rattus norvegicus [12])?
**A.** 56 mg/dL

**Q.** And the Serum level (Rattus norvegicus [13])?
**A.** 118 mg/dL

**Q.** What about the Serum level (Rattus norvegicus [14]) of the same compound?
**A.** 12 mg/dL

**Q.** What about the Level (Rattus norvegicus [15]) of the same compound?
**A.** 553 U l-1

**Q.** And the Level (Rattus norvegicus [16])?
**A.** 681 U l-1

**Q.** And the Level (Rattus norvegicus [17])?
**A.** 724 U l-1

**Q.** What about the Serum level (Rattus norvegicus [18]) of the same compound?
**A.** 5.3 mg/dL

**Q.** What about the Ratio [19] of the same compound?
**A.** 1.44

**Q.** And the Ratio [20]?
**A.** 2.03

**Q.** And the Ratio [21]?
**A.** 1.56

**Q.** What about the Serum level (Cricetinae gen. sp. [22]) of the same compound?
**A.** 433 mg/dL

**Q.** And the Level (Cricetinae gen. sp. [23])?
**A.** 1390 U l-1

**Q.** And the Serum level (Cricetinae gen. sp. [24])?
**A.** 102 mg/dL

**Q.** And the Serum level (Cricetinae gen. sp. [25])?
**A.** 115 mg/dL
